Measurements gathered from unrelated publications.
Each line is one published result; the experiments were not run side by side.
Read-out: cell growth or viability

SMILES | cell line | method | time | endpoint | result
N.N.[Cl][Pt][Cl] | B16-F10 | MTT | – | IC50 | 9.38 µM
N.N.[Cl][Pt][Cl] | CCD 19Lu | – | 24 h | IC50 | > 100 µM
N.N.[Cl][Pt][Cl] | M21 | SRB | 48 h | IC50 | 17 µM
CN[C@@H]1C[C@H]2O[C@@](C)([C@@H]1OC)n1c3ccccc3c3c4c(c5c6ccccc6n2c5c31)C(=O)NC4 | KB 3-1 | WST-1 | 5 days | Kb | 0.004 µM
CC[C@@H]1C(=O)N(C)c2cnc(Nc3ccc(C(=O)NC4CCN(C)CC4)cc3OC)nc2N1C1CCCC1 | MB002 | – | 7 days | IC50 | 0.0034 µM
CC[C@H](C)[C@@H]([C@@H](CC(=O)N1CCC[C@H]1[C@H](OC)[C@@H](C)C(=O)N[C@H](C)[C@@H](O)c1ccccc1)OC)N(C)C(=O)[C@@H](NC(=O)[C@H](C(C)C)N(C)C(=O)OCc1ccc(NC(=O)[C@H](C)NC(=O)[C@@H](NC(=O)CCc2cn(CCOCCOCCOCCOCC(=O)NCc3ccc(CN4C(=O)[C@H]5CC(=O)N[C@H](C(=O)O)CC(=O)NCC(=O)N[C@@H](CCCNC(=N)N)C(=O)NC[C@H]4C(=O)N5)cc3)nn2)C(C)C)cc1)C(C)C | M21 | MTT | 72 h | IC50 | 0.00694 µM
CC[C@H](Nc1nc(NCc2cnc(C)cc2C)c2ncn(C(C)C)c2n1)[C@@H](C)O | MB002 | – | 7 days | IC50 | 0.277 µM
COc1ccc2c(c1)[nH]c1c(C)nccc12 | BT-474 | MTT | 72 h | IC50 | 20.2 µM
Cc1sc2c(c1C)C(c1ccc(Cl)cc1)=N[C@@H](CC(=O)Nc1ccc(O)cc1)c1nnc(C)n1-2 | MB002 | – | 7 days | IC50 | 0.0126 µM
CC[C@H](C)[C@@H]([C@@H](CC(=O)N1CCC[C@H]1[C@H](OC)[C@@H](C)C(=O)N[C@H](C)[C@@H](O)c1ccccc1)OC)N(C)C(=O)[C@@H](NC(=O)[C@H](C(C)C)N(C)C(=O)CCc1cn(CCOCCOCCOCCOCC(=O)NCc2ccc(CN3C(=O)[C@H]4CC(=O)N[C@H](C(=O)O)CC(=O)NCC(=O)N[C@@H](CCCNC(=N)N)C(=O)NC[C@H]3C(=O)N4)cc2)nn1)C(C)C | M21 | MTT | 72 h | IC50 | 0.4 µM
